High-throughput results as filed in PubChem BioAssay.
KCNQ1 block: blocks the human KCNQ1 potassium channel | CHO-K1 KCNQ1, FluxOR thallium flux fluorescence; active compounds read high | B-score at 10 µM | actives 1.3% (n = 310,000);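 active means compounds whose thallium flux B-score, printed positive for inhibition, exceeds three library SD while starting fluorescence stays within three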;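 further: channel opened by potassium depolarization with thallium stimulus after 20 min compound exposure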
Target sequence (P51787 whole entry, looked up): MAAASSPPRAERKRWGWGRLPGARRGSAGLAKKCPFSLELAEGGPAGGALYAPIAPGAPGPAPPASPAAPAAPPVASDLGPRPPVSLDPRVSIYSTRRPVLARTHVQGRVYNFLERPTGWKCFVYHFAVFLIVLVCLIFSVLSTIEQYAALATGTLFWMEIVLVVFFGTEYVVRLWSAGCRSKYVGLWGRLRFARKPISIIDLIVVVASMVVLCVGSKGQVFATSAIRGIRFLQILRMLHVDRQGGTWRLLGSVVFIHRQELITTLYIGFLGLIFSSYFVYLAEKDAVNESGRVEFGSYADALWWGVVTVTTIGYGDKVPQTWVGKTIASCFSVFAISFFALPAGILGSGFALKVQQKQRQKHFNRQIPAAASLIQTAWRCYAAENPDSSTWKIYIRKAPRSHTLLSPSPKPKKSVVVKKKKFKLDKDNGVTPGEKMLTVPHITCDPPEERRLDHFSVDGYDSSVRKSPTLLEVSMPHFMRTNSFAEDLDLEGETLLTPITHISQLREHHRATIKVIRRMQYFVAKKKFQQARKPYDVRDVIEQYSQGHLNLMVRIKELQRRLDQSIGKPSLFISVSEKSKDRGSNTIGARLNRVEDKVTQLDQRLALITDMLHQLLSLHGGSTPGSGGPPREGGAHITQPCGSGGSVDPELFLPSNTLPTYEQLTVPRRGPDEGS
Kir21 inh: blocks the mouse Kir2.1 inward-rectifier potassium channel; P35561; HEK293-Kir2.1, FluxOR thallium flux fluorescence; active compounds read low; B-score at 10 µM; actives 0.85% (n = 310,000);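 active means fluorescence ratio B-score at or below minus 3 SD of library scores, with starting-brightness B-score within 2 SD, cut at about -4.2 in these data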;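 further: channel flux triggered by added potassium and thallium sulfate stimulus; B-score of peak minus minimum fluorescence over baseline after thallium stimulus; more negative B-score means stronger Kir2.1 block with less thallium influx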
hERG rescue: shields human hERG channel from block by proarrhythmic agents. CHO-hERG, FluxOR thallium flux, dofetilide IC70 present. activation (rescue from dofetilide block), less the hit threshold, % at 10 µM. actives 0.51% (n = 310,000). AID 1511;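 active means activation above the mean of controls blocked by dofetilide plus 5 SD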;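 further: thallium influx through hERG after potassium depolarization seen as dye fluorescence rise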
KCNK3 block: human KCNK3 channel inhibition, primary screen; AID 602410; B-score at 10 µM; actives 0.84% (n = 340,000); O14649; CHO-KCNK3 thallium flux, FluxOR fluorescence; active compounds read low;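 active means B-score under library mean minus 4 SD, starting fluorescence ratio at most library mean plus 5 SD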;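 further: more negative B-score means stronger inhibition of thallium flux through KCNK3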
KCNK9 block: human KCNK9 channel inhibition | HEK293 KCNK9, FluxOR thallium flux fluorescence; active compounds read low | B-score at 10 µM | actives 1.2% (n = 310,000);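 active means ratio B-score over 3 SD below the library mean, with starting fluorescence within 5 SD of its mean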;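 further: negative B-score means less thallium flux so channel inhibition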
KCNQ1 act: human KCNQ1 channel potentiation or activation; P51787; actives 0.35% (n = 310,000); CHO-K1 KCNQ1, thallium flux FluxOR fluorescence; active compounds read high; B-score at 10 µM; AID 2648;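 active means fluorescence ratio B-score, a plate-corrected score, at least three library SD, with initial intensity B-score within 5 SD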
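Assay system: CHO-K1 cells stably expressing KCNQ1; Medium: assay buffer with matched DMSO; Also added: K+/Tl+ depolarizing stimulus; Dosing: single dose; Timing: dye 90 min, compound 20 min, room temperature; Measured by: kinetic FluxOR thallium fluorescence, 10-s 1-Hz baseline, 110-s post-stimulus read; Read-out: peak-minus-minimum fluorescence over initial fluorescence, negative-control normalized, B-scored.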
Hits are given with their value. Rows were chosen to be rich in hits. Some 3.7% of all compounds tested hit in one or more screens of this group.

Screening CC(C)(C)c1ccc(C(=O)NC(=S)N2CCCCCC2)cc1 returned KCNQ1 block inactive, Kir21 inh inactive, hERG rescue 8.4, KCNK3 block inactive, KCNK9 block inactive and KCNQ1 act 22.
`O=c1[nH]c(=S)[nH]c2sc3c(c12)CCCCCC3` gave KCNQ1 block inactive, Kir21 inh inactive, hERG rescue inactive, KCNK3 block inactive, KCNK9 block inactive and KCNQ1 act 10.
`CC(=O)C1=C(C)NC(SCc2cccc3ccccc23)=C(C#N)C1c1ccco1` (stereo unspecified) gave KCNQ1 block inactive, Kir21 inh inactive, hERG rescue inactive, KCNK3 block inactive, KCNK9 block inactive and KCNQ1 act inactive.
COc1cc(NC(=S)NCCC(c2ccccc2)c2ccccc2)c(OC)cc1Cl was read as KCNQ1 block inactive, Kir21 inh inactive, hERG rescue inactive, KCNK3 block inactive, KCNK9 block inactive and KCNQ1 act inactive.
CN(C)CCNC(=O)c1cc2c(s1)-c1ccc(Cl)cc1SC2 was read as KCNQ1 block inactive, Kir21 inh -7.76, hERG rescue inactive, KCNK3 block inactive, KCNK9 block inactive and KCNQ1 act inactive.
For CS(=O)(=O)N1CCN(CC(=O)NC2CCCCC2)CC1 the results were KCNQ1 block inactive, Kir21 inh inactive, hERG rescue inactive, KCNK3 block inactive, KCNK9 block inactive and KCNQ1 act inactive.
CCCn1c(-c2cccs2)nc2ccccc21 was read as KCNQ1 block inactive, Kir21 inh inactive, hERG rescue inactive, KCNK3 block inactive, KCNK9 block inactive and KCNQ1 act inactive.
Screening CC1CCCCN1C(=O)C1COc2ccccc2O1 (stereo unspecified) returned KCNQ1 block inactive, Kir21 inh inactive, hERG rescue inactive, KCNK3 block inactive, KCNK9 block inactive and KCNQ1 act inactive.
Cn1c(COc2ccccc2O)[n+](C)c2ccccc21 was read as KCNQ1 block inactive, Kir21 inh inactive, hERG rescue inactive, KCNK3 block inactive, KCNK9 block inactive and KCNQ1 act inactive.
For O=[N+]([O-])c1cc(C(F)(F)F)ccc1N1CCCNCC1 the results were KCNQ1 block inactive, Kir21 inh inactive, hERG rescue 7.9, KCNK3 block inactive, KCNK9 block inactive and KCNQ1 act inactive.
For CN1CC=C2C(C#N)=C(N)C(C#N)(C#N)[C@H](c3cccc(Cl)c3)C2C1 (stereo partly specified) the results were KCNQ1 block 8, Kir21 inh inactive, hERG rescue inactive, KCNK3 block inactive, KCNK9 block inactive and KCNQ1 act inactive.
Oc1c(Br)cc(Br)cc1C=NCc1ccc(F)cc1 was read as KCNQ1 block inactive, Kir21 inh inactive, hERG rescue inactive, KCNK3 block inactive, KCNK9 block inactive and KCNQ1 act 12.
`Cc1cc2nc(C(C)(C)C)cc(N)n2n1` gave KCNQ1 block inactive, Kir21 inh inactive, hERG rescue inactive, KCNK3 block inactive, KCNK9 block inactive and KCNQ1 act inactive.
`Cc1cc(C)c2nc(N3CCC(C(=O)NCCCN4CC(C)CC(C)C4)CC3)sc2c1` (stereo unspecified) gave KCNQ1 block inactive, Kir21 inh -6.78, hERG rescue inactive, KCNK3 block inactive, KCNK9 block inactive and KCNQ1 act inactive.
COc1cccc(NC(=O)c2cc3cccc(OC)c3o/c2=N\O)c1 was read as KCNQ1 block 7, Kir21 inh inactive, hERG rescue inactive, KCNK9 block inactive and KCNQ1 act inactive.
`Cc1cc(F)ccc1S(=O)(=O)Nc1ccc(C(=O)N2CCCCC2)cc1` gave KCNK3 block inactive.
For OCCNCC(O)CN1c2ccccc2Sc2ccccc21 (stereo unspecified) the results were KCNQ1 block inactive, Kir21 inh inactive, hERG rescue inactive, KCNK3 block inactive, KCNK9 block inactive and KCNQ1 act inactive.
Screening CN(Cc1ccccc1)c1ccc2nnc(-c3ccccc3)n2n1 returned KCNQ1 block inactive, Kir21 inh -5.2, hERG rescue inactive, KCNK3 block inactive, KCNK9 block inactive and KCNQ1 act inactive.
For COc1ccc([N+](=O)[O-])c(S(=O)(=O)c2ccc(Cl)cc2)n1 the results were KCNQ1 block inactive, Kir21 inh -4.64, hERG rescue inactive, KCNK3 block inactive, KCNK9 block inactive and KCNQ1 act inactive.
For CC(C)C(=O)Nc1ccc(C(=O)c2ccccc2)cc1 the results were KCNQ1 block inactive, Kir21 inh inactive, hERG rescue inactive, KCNK3 block inactive, KCNK9 block inactive and KCNQ1 act inactive.
CCc1cc(/C(Cc2cscn2)=N\O)c(O)cc1O was read as KCNQ1 block inactive, Kir21 inh inactive, hERG rescue inactive, KCNK3 block inactive, KCNK9 block inactive and KCNQ1 act inactive.
`CCSc1cnn(-c2ccccc2)c(=O)c1SCC` gave KCNQ1 block inactive, Kir21 inh inactive, hERG rescue inactive, KCNK3 block inactive, KCNK9 block inactive and KCNQ1 act inactive.
For Cc1ccc2nc3c(c(Nc4ccc5c(c4)OCCO5)c2c1)CCC3 the results were KCNQ1 block inactive, Kir21 inh -5.6, hERG rescue inactive, KCNK3 block inactive, KCNK9 block inactive and KCNQ1 act inactive.
For O=S(=O)(Nc1cccnc1Cl)c1ccc(-c2ccccc2)cc1 the results were KCNQ1 block inactive, Kir21 inh inactive, hERG rescue inactive, KCNK3 block inactive, KCNK9 block inactive and KCNQ1 act inactive.
Screening CCCOc1ccc(/C=C2/C(=O)ON=C2C)cc1OCC returned KCNQ1 block inactive, Kir21 inh inactive, hERG rescue inactive, KCNK3 block inactive, KCNK9 block inactive and KCNQ1 act inactive.
Screening CC1=C(CC(=O)c2ccc(Cl)cc2)C(=O)c2ccccc2C1=O returned KCNQ1 block inactive, Kir21 inh inactive, hERG rescue inactive, KCNK3 block inactive, KCNK9 block -6.74 and KCNQ1 act inactive.
For COCCCNCCCCOc1ccccc1-c1ccccc1 the results were KCNQ1 block inactive, Kir21 inh -4.55, hERG rescue inactive, KCNK3 block inactive, KCNK9 block inactive and KCNQ1 act inactive.
Screening Cc1cc(Nc2ccc3c(c2)OCCO3)c2cc(Cl)ccc2n1 returned KCNQ1 block inactive, Kir21 inh -5.2, hERG rescue inactive, KCNK3 block inactive, KCNK9 block inactive and KCNQ1 act inactive.
For Cn1c(SCc2cccc(C#N)c2)nc2ccccc2c1=O the results were KCNQ1 block inactive, Kir21 inh inactive, hERG rescue inactive, KCNK3 block inactive, KCNK9 block -7 and KCNQ1 act inactive.
CCn1c(CNC(=O)c2ccccc2F)nnc1SCC(=O)NC1CCCCC1C (stereo unspecified) was read as KCNQ1 block inactive, Kir21 inh inactive, hERG rescue inactive, KCNK3 block inactive, KCNK9 block inactive and KCNQ1 act inactive.
